Test results taken from PMC4512242 (Nature chemical biology, 2015).
Ends that are not written are not given here.

B1: LynD heterocyclase (cyclodehydratase), full length (enzyme, Lyngbya sp. PCC 8106)
chain: MQSTPLLQIQPHFHVEVIEPKQVYLLGEQANHALTGQLYCQILPLLNGQYTLEQIVEKLDGEVPPEYIDYVLERLAEKGYLTEAAPELSSEVAAFWSELGIAPPVAAEALRQPVTLTPVGNISEVTVAALTTALRDIGISVQTPTEAGSPTALNVVLTDDYLQPELAKINKQALESQQTWLLVKPVGSVLWLGPVFVPGKTGCWDCLAHRLRGNREVEASVLRQKQAQQQRNGQSGSVIGCLPTARATLPSTLQTGLQFAATEIAKWIVKYHVNATAPGTVFFPTLDGKIITLNHSILDLKSHILIKRSQCPTCGDPKILQHRGFEPLKLESRPKQFTSDGGHRGTTPEQTVQKYQHLISPVTGVVTELVRITDPANPLVHTYRAGHSFGSATSLRGLRNTLKHKSSGKGKTDSQSKASGLCEAVERYSGIFQGDEPRKRATLAELGDLAIHPEQCLCFSDGQYANRETLNEQATVAHDWIPQRFDASQAIEWTPVWSLTEQTHKYLPTALCYYHYPLPPEHRFARGDSNGNAAGNTLEEAILQGFMELVERDGVALWWYNRLRRPAVDLGSFNEPYFVQLQQFYRENDRDLWVLDLTADLGIPAFAGVSNRKTGSSERLILGFGAHLDPTIAILRAVTEVNQIGLELDKVPDENLKSDATDWLITEKLADHPYLLPDTTQPLKTAQDYPKRWSDDIYTDVMTCVNIAQQAGLETLVIDQTRPDIGLNVVKVTVPGMRHFWSRFGEGRLYDVPVKLGWLDEPLTEAQMNPTPMPF
B2: LynD fusion protein (PatE leader residues 21-38 and an eleven residue linker on the N-terminus of LynD) (enzyme)
chain: QLSSQLAELSEEALGDAGAGAGAGAGAGAMQSTPLLQIQPHFHVEVIEPKQVYLLGEQANHALTGQLYCQILPLLNGQYTLEQIVEKLDGEVPPEYIDYVLERLAEKGYLTEAAPELSSEVAAFWSELGIAPPVAAEALRQPVTLTPVGNISEVTVAALTTALRDIGISVQTPTEAGSPTALNVVLTDDYLQPELAKINKQALESQQTWLLVKPVGSVLWLGPVFVPGKTGCWDCLAHRLRGNREVEASVLRQKQAQQQRNGQSGSVIGCLPTARATLPSTLQTGLQFAATEIAKWIVKYHVNATAPGTVFFPTLDGKIITLNHSILDLKSHILIKRSQCPTCGDPKILQHRGFEPLKLESRPKQFTSDGGHRGTTPEQTVQKYQHLISPVTGVVTELVRITDPANPLVHTYRAGHSFGSATSLRGLRNTLKHKSSGKGKTDSQSKASGLCEAVERYSGIFQGDEPRKRATLAELGDLAIHPEQCLCFSDGQYANRETLNEQATVAHDWIPQRFDASQAIEWTPVWSLTEQTHKYLPTALCYYHYPLPPEHRFARGDSNGNAAGNTLEEAILQGFMELVERDGVALWWYNRLRRPAVDLGSFNEPYFVQLQQFYRENDRDLWVLDLTADLGIPAFAGVSNRKTGSSERLILGFGAHLDPTIAILRAVTEVNQIGLELDKVPDENLKSDATDWLITEKLADHPYLLPDTTQPLKTAQDYPKRWSDDIYTDVMTCVNIAQQAGLETLVIDQTRPDIGLNVVKVTVPGMRHFWSRFGEGRLYDVPVKLGWLDEPLTEAQMNPTPMPF

How the values were obtained:
LynD = experiment: Heterocyclization reaction with LynD, MS; format: biochemical, Lyngbya sp. PCC 8106; conditions: LynD wild type; 100 μM PatE′ or variant, 5 μM enzyme, 150 mM NaCl, 10 mM HEPES pH 7.4, 1 mM TCEP, 5 mM ATP, 5 mM MgCl2, 16 h, 37 °C; ESI or MALDI MS
How it was run: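 Codon-optimized full-length LynD, with a TEV-cleaved His6-tag, is purified from E. coli BL21 (DE3) by Ni, monoQ and size-exclusion steps. PatE′ (C-terminal His6) comes from inclusion bodies, purified in 8 M urea, then DTT-treated and gel-filtered. 100 μM substrate is reacted with 5 μM enzyme and 5 mM ATP/MgCl2 in HEPES pH 7.4 for 16 h at 37 °C. Heterocycle number is read by ESI or MALDI MS.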

SEC = molecular target: the molecule itself; experiment: SEC

Molecule	No. of heterocycles (LynD)	stoichiometry N (SEC)
PatE′ E32R (MDKKNILPQQGQPVIRLTAGQLSSQLAELSERALGDAGLEASKITACITFCAYDGELE; not fully specified (C-terminus); cysteine pairing not given here)	2	
PatE′ L26R (MDKKNILPQQGQPVIRLTAGQLSSQRAELSEEALGDAGLEASKITACITFCAYDGELE; not fully specified (C-terminus); cysteine pairing not given here)	2	
B1		2
B2		2
